# Compound activity from PubChem.
# L major viab: reduces viability of Leishmania major promastigotes; resazurin fluorescence viability; inhibition, % at 10 µM; hit rate 9% among 200,000; AID 1063; in the data active = inhibition above about 50%;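 note: promastigotes grown with compound for 44 hours at 28 °C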
# Diaphorase act: diaphorase activation or chemical reduction counter-screen; Diaphorase/resazurin coupled assay, resorufin fluorescence, 16 min; stronger effect = higher value; 1 = vehicle wells, 0 = NADH-free wells; activation factor at 20 µM; AID 1229; hit rate 0.005% among 190,000;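 active = diaphorase activity raised at least twofold by the compound at 20 µM; inactive = activation factor below 2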
#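 Assay system: bacterial diaphorase enzyme (C. kluyveri) / Input: enzyme 0.07 U/mL final / Medium: 50 mM HEPES pH 7.4 with 4.542 mM MgCl2, 0.005% Tween 20 / Doses: single compound dose of 20 µM, 1% DMSO final / Incubation: 16 min enzyme reaction, ambient temperature / Signal: fluorescence, excitation 544 nm and emission 590 nm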
# WT yeast gro inh: growth inhibition of WT yeast, mitochondrial fusion screen; mitochondrial fusion phenotypic screen, WT strain; hit rate 2.1% among 190,000; AID 1362; inhibition, % at 10 µM; in the data active = inhibition above about 58%; tested in S. cerevisiae
# PMI act hi M6P: increases human PMI activity with near-saturating mannose 6-phosphate; coupled PMI enzyme assay, resazurin fluorescence, 20 min; stronger effect = higher value; 1 = untreated enzyme, 0 = substrate-free blank; activation factor at 20 µM; hit rate 0.34% among 190,000;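 active = activation factor of 2 or more at 20 µM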
# Target sequence (P34949 whole entry, looked up): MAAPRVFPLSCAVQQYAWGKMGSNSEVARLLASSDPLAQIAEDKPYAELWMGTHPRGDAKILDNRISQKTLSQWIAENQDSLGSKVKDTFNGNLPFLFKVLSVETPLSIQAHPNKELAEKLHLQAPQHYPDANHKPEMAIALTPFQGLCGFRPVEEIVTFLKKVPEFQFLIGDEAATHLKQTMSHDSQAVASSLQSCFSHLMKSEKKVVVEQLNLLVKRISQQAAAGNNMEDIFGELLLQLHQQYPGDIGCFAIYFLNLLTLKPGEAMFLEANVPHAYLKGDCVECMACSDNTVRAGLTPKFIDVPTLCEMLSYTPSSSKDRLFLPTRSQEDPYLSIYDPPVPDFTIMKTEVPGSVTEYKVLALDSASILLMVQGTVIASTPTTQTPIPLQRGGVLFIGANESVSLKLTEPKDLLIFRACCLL
#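 test system = human PMI in coupled enzyme assay | medium = HEPES-buffered pH 7.4 with magnesium and detergent | also added = 1.0 mM mannose-6-phosphate substrate with 0.22 mM NADP+ | compound = 20 µM single dose | times = 20 min incubation at room temperature | measured by = resorufin fluorescence (Ex 544/Em 590 nm) from resazurin via diaphorase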
# PMI activator: increases human mannose-6-phosphate isomerase activity; hit rate 0.005% among 190,000; P34949; activation factor at 20 µM; purified human PMI, coupled resazurin fluorescence, 20 min; stronger effect = higher value; 1 = vehicle control, 0 substrate-free wells;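 active = activation factor of 2 or more at 20 µM, relative to plate controls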
# An asterisk follows results filed as active; . = not tested or not shown. In the library only some 10% were active in any assay of this set; here they are far more common.
SMILES,L major viab,Diaphorase act,WT yeast gro inh,PMI act hi M6P,PMI activator
Cc1c(CN2CCC(CO)(Cc3cccc(C(F)(F)F)c3)CC2)c2ccccc2n1C,87*,1.2,24,1.1,1
O=C(CSc1nnc(-c2ccco2)o1)c1ccc[nH]1,-7,1.1,2,1,1.1
COc1ccc(CN2CCN(C)CC2)cc1OCc1ccccc1,23,1,1,1,0.9
C=C(C)CNC(=S)N/N=C/C1=CCC2CC1C2(C)C (stereo not given),100*,0.8,64,0.8,0.8
CN1CCN(S(=O)(=O)c2cccc(S(=O)(=O)c3ccc(Cl)cc3)c2)CC1,-2,0.9,4,1,0.9
CC(C)(C)c1ccccc1OCCOCCSc1ncccn1,97*,1.1,15,1,1.1
COc1cc(C(=O)O/N=C2\CCCc3c2ccc(OC)c3[N+](=O)[O-])cc(OC)c1OC,-5,0.8,8,0.9,1.2
Nc1cc(OCC(F)(F)F)cc([N+](=O)[O-])c1,-7,0.9,-4,1,1
Cc1[nH]c2ccccc2c1C(c1ccncc1)N1CCCCC1 (stereo not given),41,1,-10,1,1
COc1ccccc1OCCn1cc(/C=C(\C#N)C(=O)NCc2ccco2)c2ccccc21,53*,0.9,-6,0.9,0.8
O=C1Nc2ccc(Cl)cc2/C1=C/C1CC=CCC1 (stereo not given),96*,0.7,62,0.8,0.9
COc1cc(C(=S)N2CCCCC2)ccc1OCC(=O)Nc1ccccc1Cl,66*,0.9,11,1,0.9
CSc1nc2n(n1)C(c1cccs1)C1=C(CCCC1=O)N2 (stereo not given),-8,0.8,-7,0.9,0.8
CCC(=O)c1ccc(OCc2ccc(C(=O)c3ccccc3)cc2)cc1,-1,0.9,8,0.9,0.9
CCCn1c2c(c(=N)c3c1CCC3)CCCC2,100*,0.9,10,0.9,0.8
COCCCNCCOc1ccccc1-c1ccccc1,47,0.8,13,1,1
Clc1ccc(SCCN2CCNCC2)cc1,100*,0.7,-4,0.8,0.8
O=C(NCCC1=CCCCC1)C(=O)NCC1OCCCN1S(=O)(=O)c1ccccc1 (stereo not given),96*,0.9,-13,0.8,0.9
CCOC(=O)c1c(N)sc(C(O)(C(F)(F)F)C(F)(F)F)c1-c1ccc(Cl)cc1,29,0.7,96*,0.9,0.8
CCCCCCCCCc1nc2sc3c(c2c(=O)n1NC(=O)c1ccc([N+](=O)[O-])cc1)CC(C)(C)OC3,-4,0.8,64*,0.9,0.8
Cc1cccc(NC(=O)c2nc[nH]c2C(=O)Nc2ccccc2[N+](=O)[O-])c1,57*,0.9,-8,1,1.1
C=CCn1c(=NC(=O)C2CCCCC2)sc2cc(NC(C)=O)ccc21,80*,1,2,0.9,0.9
CC1COC(=O)C(NNc2ccc(Cl)c(Cl)c2)=N1 (stereo not given),100*,0.8,66,1.3,1.3
Cc1cccc(OCCCOc2cccc3cccnc23)c1C,69*,0.7,6,0.8,0.8
Cc1nc2ccc(S(=O)(=O)NCC(=O)N(C)Cc3ccccc3)cc2s1,2,0.9,-6,0.8,0.9
SMILES,L major viab,Diaphorase act,WT yeast gro inh,PMI act hi M6P,PMI activator
COc1ccc(-n2cnc3c(sc4nc(N5CCOCC5)c5c(c43)CCCC5)c2=O)cc1,87*,0.9,13,1,1
CC(C)OC(=O)c1cc(NC(=S)Nc2ccc([N+](=O)[O-])cc2)cc(C(=O)OC(C)C)c1,100*,0.9,-1,1,0.9
COc1ccc(CCC(=O)N2CCN(C3CCCCC3)CC2)cc1,56*,0.9,-12,0.9,0.9
C=CCSc1nc2[nH]ncc2c(=O)[nH]1,-9,0.9,4,1,1
Cc1ccc(C(=O)NC(=S)Nc2ccc(CN3CCCCC3)cc2)c(C)c1,73*,0.9,-4,1.1,1
CCOC(=O)c1c(-c2ccc(OC)cc2)csc1/N=C/C1=C(O)CCCC1=O,3,0.7,60*,0.6,0.8
O=C(CCl)N1CCN2C(=O)c3ccccc3C12c1ccc(Cl)cc1 (stereo not given),100*,1,-21,1,1.1
Cc1ccccc1OCCn1cnc2cc([N+](=O)[O-])ccc2c1=O,73*,1,-7,1,1.2
CC1=Nc2nc(N3CCCCC3)c(C#N)c3c4c(nc(c23)N1)N(c1ccc(C(C)C)cc1)C(=O)C4,59*,0.2,3,0.4,0.4
O=C(O)CCn1cc(C2CC(c3ccccc3)=NN2c2ccccc2)c(-c2ccccc2)n1 (stereo not given),-3,0.8,-18,0.8,1.1
CSc1ncc(S(=O)(=O)c2ccccc2)c(=O)[nH]1,-4,1.1,0,1.3,1.5
CCc1cccc(CC)c1NC(=O)c1cc(CN2C(=O)c3ccccc3C2=O)ccc1OC,88*,0.8,25,1,1
O=C(CCC1CCCC1)N1CCN(C(=O)C2CC2)CC1,-3,0.9,-1,0.9,0.9
COc1cnc(SCCC(F)=C(F)F)[nH]c1=O,-11,0.9,-9,1.1,1.2
O=C(CN1CCCc2ccccc21)N/N=C/c1ccccc1,12,0.8,3,0.9,0.9
C=CCc1ccccc1OCCn1ccnc1,1,0.9,11,1,1
CN(C)CCn1c(=O)n(Cc2ccco2)c(=O)c2c3c(sc21)CCCCC3,88*,0.9,13,1,0.9
CCN(CC)S(=O)(=O)c1ccc(Cl)c(C(=O)NCc2ccco2)c1,-5,1,-19,1,0.9
COc1cc(/C=N/Nc2ccc(Cl)c(C(=O)O)c2)ccc1OC(=O)c1ccco1,-13,1.1,-3,1.5,1.6
COc1ccc(-c2nnc(NC(=O)c3ccccc3C)o2)cc1,.,.,64*,.,.
Cc1ccccc1N(CC(=O)NCc1ccc2c(c1)OCO2)C(=O)CCC(=O)Nc1ccccn1,61*,0.9,1,1,1.1
Cc1cc(C)n(CC(O)Cn2c3ccccc3c3ccccc32)c(=O)n1 (stereo not given),44,0.8,7,1,1
